Experimental data reported in the RNAGym collection of RNA variant scans (doi:10.1002/anie.201605470).

B1: Osa-1-4 twister ribozyme (parent)
chain: CCGCCUAACACUGCCAAUGCCGGUCCCAAGCCCGGAUAAAAGUGGAGGGGGCGG

Variants of: B1
Experiment: self-cleavage, relative activity (ratio to wild type); higher = more cleavage; co-transcriptional
Procedure, shortened: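 For each read, cleavage status was taken from whether upstream sequence was present. The reads came from an Oryza sativa twister ribozyme of 54 nucleotides, whose DNA template was synthesised with 97 % wild-type base and 1 % of each other base at the 48 positions downstream of the cleavage site. The template was transcribed in vitro at 37 °C for 2 h with co-transcriptional self-cleavage, and the RNA was reverse-transcribed using a template-switching oligonucleotide, PCR-amplified and deep-sequenced. Relative activity is the fraction cleaved normalised to wild type.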

Variant | self-cleavage
G53A U12C | 0.37
G53A U12G | 0.18
G53A U12A | 0.28
C52U U24G | 0.03
C52U U24A | 0.33
C52U U24C | 0.56
G53U U18A | 0.41
G53U U18G | 0.39
G53U U18C | 0.3
G53U G54U | 0.46
G53U G54C | 0.14
G53U G54A | 0.25
G54C U12G | 0.32
G54C U12C | 0.57
G54C U12A | 0.43
C52U U18G | 0.86
C52U U18A | 0.97
C52U U18C | 1
G54U U37G | 0.98
G54U U37C | 1.02
G54U U37A | 0.73
G54U U12C | 0.67
G54U U12A | 0.62
G54U U12G | 0.4
G53C U18C | 0.1

Variant | self-cleavage
G53C U18A | 0.09
G53C U18G | 0.14
G53U U43G | 0.13
G53U U43C | 0.15
G53U U43A | 0.2
G54A U43C | 0.58
G54A U43G | 0.69
G54A U43A | 0.84
G53A U24G | 0.03
G53A U24C | 0.08
G53A U24A | 0.09
G54C U24G | 0.02
G54C U24C | 0.11
G54C U24A | 0.07
G53C U24G | 0.01
G53C U24C | 0.03
G53C U24A | 0.04
G53A U43C | 0.43
G53A U43G | 0.37
G53A U43A | 0.64
C52U G54A | 0.98
C52U G54U | 1.03
C52U G54C | 0.94
G54C U37C | 1.02
G54C U37G | 1.03

Variant | self-cleavage
G54C U37A | 0.71
G53U | 0.56
G53C | 0.13
G53A | 0.93
G54A U24G | 0.03
G54A U24C | 0.13
G54A U24A | 0.13
G54A U18G | 0.71
G54A U18A | 0.88
G54A U18C | 0.93
G54C U43A | 0.86
G54C U43C | 0.6
G54C U43G | 0.76
G54U U18G | 0.73
G54U U18C | 0.95
G54U U18A | 0.9
G53A G54U | 0.79
G53A G54C | 0.66
G53A G54A | 0.62
G53A U37C | 0.97
G53A U37A | 0.57
G53A U37G | 0.97
G53U U37G | 0.61
G53U U37A | 0.32
G53U U37C | 0.55

Variant | self-cleavage
G54U U43A | 0.84
G54U U43G | 0.7
G54U U43C | 0.7
G53U U12C | 0.13
G53U U12A | 0.12
G53U U12G | 0.07
G53U U24A | 0.06
G53U U24G | 0.03
G53U U24C | 0.06
G53A U18A | 0.8
G53A U18G | 0.65
G53A U18C | 0.83
G53C U12G | 0.04
G53C U12C | 0.05
G53C U12A | 0.07
G54C U18C | 0.91
G54C U18G | 0.77
G54C U18A | 0.85
C52U U12A | 0.99
C52U U12C | 0.65
C52U U12G | 0.78
G53C U37G | 0.15
G53C U37C | 0.11
G53C U37A | 0.06
G54U U24G | 0.04

Variant | self-cleavage
G54U U24C | 0.23
G54U U24A | 0.34
C52U U43G | 0.88
C52U U43A | 1
C52U U43C | 0.62
G53C U43G | 0.07
G53C U43C | 0.07
G53C U43A | 0.08
G53C G54C | 0.08
G53C G54U | 0.25
G53C G54A | 0.1
G54A U12C | 0.56
G54A U12G | 0.28
G54A U12A | 0.48
C52U U37A | 0.84
C52U U37C | 1.07
C52U U37G | 1.06
G54A U37G | 1
G54A U37C | 0.98
G54A U37A | 0.73
G54C | 1
G54U | 1
G54A | 1
